Laboratory results as given in ChEMBL document CHEMBL5236609, “Optimization of 1,2,4-Triazole-3-thiones toward Broad-Spectrum Metallo-β-lactamase Inhibitors Showing Potent Synergistic Activity on VIM- and NDM-1-Producing Clinical Isolates” (J Med Chem, 2022).
Calls of active or inactive are those of the source. No cut-off for these calls is given here.

How the values were obtained:
[1] = system: Klebsiella pneumoniae; experiment: Antimicrobial activity against blaVIM-4-producing multidrug-resistant Klebsiella pneumoniae VA-416/02 clinical isolate assessed as meropenem MIC at 32 ug/ml by broth microdilution method (reference value: […] ug/ml); assay type: functional; conditions: dose 32 µg/ml
Summary of the method: (§1)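 Inoculum was 5×10^4 CFU/well. Each inhibitor was present at a fixed 32 μg/mL, and MICs were also taken without inhibitor.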

[2] = system: Klebsiella pneumoniae; experiment: Antimicrobial activity against blaVIM-1-producing multidrug-resistant Klebsiella pneumoniae K47-25 clinical isolate assessed as meropenem MIC at 32 ug/ml by broth microdilution method (reference value: […] ug/ml); assay type: functional; conditions: dose 32 µg/ml; summary of the method: as §1
[3] = Inhibition of bacterial VIM-2 (unknown origin) expressed in Escherichia coli EXPRESS BL21(DE3) assessed as inhibition constant by measuring rate of substrate hydrolysis by UV-visible spectrophotometry; design: species or system Bacteria
Summary of the method: (§2)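 Reporter-substrate assay with purified MBL (1–70 nM final) in 50 mM HEPES pH 7.5 at 30 °C. […] Inhibitor 0.5–1000 μM final. Ki derived from the v0/vi vs [I] slope assuming competitive inhibition, or from a Dixon plot. Ki given when inhibition >70%, otherwise % inhibition at 100 μM. Triplicate.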

[4] = system: Pseudomonas aeruginosa; experiment: Antimicrobial activity against blaVIM-2-producing multidrug-resistant Pseudomonas aeruginosa VA-182/00 clinical isolate assessed as meropenem MIC at 32 ug/ml by broth microdilution method (reference value: 128 ug/ml); assay type: functional; conditions: dose 32 µg/ml; summary of the method: as §1
[5] = Inhibition of bacterial VIM-4 (unknown origin) expressed in Escherichia coli EXPRESS BL21(DE3) assessed as inhibition constant by measuring rate of substrate hydrolysis by UV-visible spectrophotometry; design: species or system Bacteria; summary of the method: as §2
[6] = Cytotoxicity against human HeLa cells assessed as LDH release incubated for 24 hrs by membrane integrity assay; assay type: toxicity, cell-based
Summary of the method: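 HeLa cells (20,000/well) exposed to compound up to 250 μM for 24 h at 37 °C, 5% CO2 in DMEM with 10% FBS, 4.5 mg/mL glucose and 2 mM L-glutamine. LDH release expressed as % of Triton X-100 maximum lysis; IC50 is the concentration giving 50% cytotoxicity.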

[7] = Inhibition of bacterial NDM-1 (unknown origin) expressed in Escherichia coli EXPRESS BL21(DE3) assessed as inhibition constant by measuring rate of substrate hydrolysis by UV-visible spectrophotometry; design: species or system Bacteria; summary of the method: as §2
[8] = system: Bacteria; experiment: Inhibition of bacterial IMP-1 (unknown origin) expressed in Escherichia coli EXPRESS BL21(DE3) assessed as inhibition constant by measuring rate of substrate hydrolysis at 100 uM by UV-visible spectrophotometry relative to control; summary of the method: as §2
[9] = system: Escherichia coli; experiment: Antimicrobial activity against blaNDM-1-producing multidrug-resistant Escherichia coli SI-004 clinical isolate assessed as meropenem MIC at 32 ug/ml by broth microdilution method (reference value: 64 ug/ml)
[10] = Inhibition of bacterial VIM-1 (unknown origin) expressed in Escherichia coli EXPRESS BL21(DE3) assessed as inhibition constant by measuring rate of substrate hydrolysis by UV-visible spectrophotometry; design: species or system Bacteria; summary of the method: as §2
[11] = Inhibition of bacterial IMP-1 (unknown origin) expressed in Escherichia coli EXPRESS BL21(DE3) assessed as inhibition constant by measuring rate of substrate hydrolysis by UV-visible spectrophotometry; design: species or system Bacteria; summary of the method: as §2
[12] = Inhibition of bacterial Metallo-beta-lactamase IMP-1 (unknown origin); design: species or system Bacteria; summary of the method: as §2
[13] = Inhibition of bacterial Metallo-beta-lactamase VIM-1 (unknown origin); design: species or system Bacteria; summary of the method: as §2
[14] = system: Bacteria; experiment: Inhibition of bacterial Metallo-beta-lactamase NDM-1 (unknown origin) at 100 uM relative to control; summary of the method: as §2
[15] = Inhibition of bacterial Metallo-beta-lactamase VIM-2 (unknown origin); design: species or system Bacteria; summary of the method: as §2
[16] = Inhibition of bacterial Metallo-beta-lactamase VIM-4 (unknown origin); design: species or system Bacteria; summary of the method: as §2
[17] = Inhibition of bacterial Metallo-beta-lactamase NDM-1 (unknown origin); design: species or system Bacteria; summary of the method: as §2
[18] = system: Bacteria; experiment: Inhibition of bacterial Metallo-beta-lactamase VIM-1 (unknown origin) at 100 uM relative to control; summary of the method: as §2
[19] = system: Bacteria; experiment: Inhibition of bacterial NDM-1 (unknown origin) expressed in Escherichia coli EXPRESS BL21(DE3) assessed as inhibition constant by measuring rate of substrate hydrolysis at 100 uM by UV-visible spectrophotometry relative to control; summary of the method: as §2
[20] = system: Bacteria; experiment: Inhibition of bacterial VIM-1 (unknown origin) expressed in Escherichia coli EXPRESS BL21(DE3) assessed as inhibition constant by measuring rate of substrate hydrolysis at 100 uM by UV-visible spectrophotometry relative to control; summary of the method: as §2
[21] = system: Bacteria; experiment: Inhibition of bacterial VIM-2 (unknown origin) expressed in Escherichia coli EXPRESS BL21(DE3) assessed as inhibition constant by measuring rate of substrate hydrolysis at 100 uM by UV-visible spectrophotometry relative to control; summary of the method: as §2
[22] = system: Bacteria; experiment: Inhibition of bacterial VIM-4 (unknown origin) expressed in Escherichia coli EXPRESS BL21(DE3) assessed as inhibition constant by measuring rate of substrate hydrolysis at 100 uM by UV-visible spectrophotometry relative to control; summary of the method: as §2
[23] = biological target: Insulin-degrading enzyme (Homo sapiens) (UniProt P14735); experiment: Inhibition of recombinant human IDE using ATTO 655-Cys-Lys-Leu-Val-Phe-Phe-Ala-Glu-Asp-Trp as substrate at 0.4 uM measured after 45 mins by fluorescence assay relative to control
[24] = system: Bacteria; experiment: Inhibition of bacterial NDM-1 (unknown origin) assessed as ternary complex formation using 10 uM enzyme concentration at 50 uM by native MS analysis
Summary of the method: (§3)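 Purified VIM-2 or NDM-1 was given 2 mM TCEP and 2 equiv ZnCl2, incubated 1 h, and dialysed overnight into 100 mM ammonium acetate pH 7.5. Enzyme at 10 μM was then incubated 5 min with 50 μM compound. Positive-mode nanoESI on an Orbitrap, scanning m/z 1000–4000. Species assigned from deconvoluted masses.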

[25] = system: Bacteria; experiment: Competitive inhibition of bacterial VIM-2 (unknown origin) assessed as Zn(II) content by at 48 uM by overnight equilibrium dialysis
Summary of the method: (§4)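 VIM-2 or NDM-1 (3 μM final) in 50 mM HEPES pH 7.5 mixed with compound at 0–48 μM. Incubated 1 h on ice, then dialysed overnight at 4 °C against 50 mM HEPES pH 7.5. Zn(II) content measured by atomic absorption at 213.86 nm against a zinc standard curve. Each point averages three samples.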

[26] = system: Bacteria; experiment: Inhibition of bacterial VIM-2 (unknown origin) assessed as ternary complex formation using 10 uM enzyme concentration at 50 uM by native MS analysis; summary of the method: as §3
[27] = system: Bacteria; experiment: Competitive inhibition of bacterial NDM-1 (unknown origin) assessed as Zn(II) content at 48 uM by overnight equilibrium dialysis; summary of the method: as §4
[28] = system: Bacteria; experiment: Inhibition of bacterial VIM-2 (unknown origin) assessed as Zn(II) content in protein at >5 uM by overnight equilibrium dialysis; summary of the method: as §4

Sequence of Insulin-degrading enzyme (Homo sapiens) (P14735 whole entry): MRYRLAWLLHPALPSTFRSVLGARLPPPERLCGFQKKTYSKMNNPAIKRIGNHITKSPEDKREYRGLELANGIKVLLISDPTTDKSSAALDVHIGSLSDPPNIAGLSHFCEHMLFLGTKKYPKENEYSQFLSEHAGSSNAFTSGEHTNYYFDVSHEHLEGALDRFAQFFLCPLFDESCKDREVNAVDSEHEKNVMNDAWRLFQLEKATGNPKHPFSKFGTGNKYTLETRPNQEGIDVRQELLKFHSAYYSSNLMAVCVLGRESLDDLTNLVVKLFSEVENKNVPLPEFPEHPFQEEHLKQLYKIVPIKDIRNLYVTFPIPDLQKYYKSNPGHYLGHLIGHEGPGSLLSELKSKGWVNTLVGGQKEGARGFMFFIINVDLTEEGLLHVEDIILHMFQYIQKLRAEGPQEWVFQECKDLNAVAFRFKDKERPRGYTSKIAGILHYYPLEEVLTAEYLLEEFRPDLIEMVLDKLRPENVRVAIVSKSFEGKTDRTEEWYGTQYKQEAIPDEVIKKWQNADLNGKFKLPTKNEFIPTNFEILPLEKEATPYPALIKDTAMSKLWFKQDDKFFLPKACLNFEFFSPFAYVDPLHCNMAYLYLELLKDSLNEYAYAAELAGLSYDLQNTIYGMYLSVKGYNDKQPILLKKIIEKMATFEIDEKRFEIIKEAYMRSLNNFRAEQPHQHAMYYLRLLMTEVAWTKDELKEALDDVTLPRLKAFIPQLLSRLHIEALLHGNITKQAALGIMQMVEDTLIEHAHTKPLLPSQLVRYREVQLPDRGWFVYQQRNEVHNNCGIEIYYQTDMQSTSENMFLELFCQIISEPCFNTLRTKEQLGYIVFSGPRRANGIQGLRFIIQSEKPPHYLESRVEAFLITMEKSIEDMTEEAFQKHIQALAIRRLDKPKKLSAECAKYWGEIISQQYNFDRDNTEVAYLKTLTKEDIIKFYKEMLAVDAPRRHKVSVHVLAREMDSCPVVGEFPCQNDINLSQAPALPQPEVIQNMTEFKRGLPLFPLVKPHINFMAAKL

inhibition [19] | inhibition [20] | inhibition [21] | inhibition [22] | SMILES | MIC [1] | MIC [2] | Ki [3] | MIC [4] | Ki [5] | Ki [7] | inhibition [8] | MIC [9] | Ki [10] | further results
– | – | – | – | O=C(O)[C@H](CCCn1c(-c2ccccc2)n[nH]c1=S)N(Cc1ccccn1)Cc1c[nH]cn1 | 0.03 µg/mL | 0.06 µg/mL | 640 nM | 8 µg/mL | 560 nM | 380 nM | < 30% | 0.06 µg/mL | 950 nM | CC50 at 24 h [6]: 175000 nM
– | – | – | – | O=C(O)[C@H](CCCn1c(Cc2ccc3ccccc3c2)n[nH]c1=S)N(Cc1c[nH]cn1)Cc1c[nH]cn1 | 0.06 µg/mL | 0.03 µg/mL | 270 nM | 8 µg/mL | 190 nM | 30 nM | – | 0.06 µg/mL | 80 nM | Ki [11]: 11200 nM
– | – | – | – | CC(C)(C)OC(=O)N[C@@H](CCCn1c(-c2ccccc2)n[nH]c1=S)C(=O)O | – | – | – | – | – | – | – | – | – | Ki [12]: Not Active; Ki [13]: 30800 nM; inhibition [14]: 35%; Ki [15]: 1950 nM; Ki [16]: 1510 nM
– | – | – | – | O=C(O)CCCCn1c(-c2ccccc2)n[nH]c1=S | – | – | – | – | – | – | – | – | – | Ki [12]: Not Active; Ki [13]: 13900 nM; Ki [17]: Not Active; inhibition [18]: 57%; Ki [15]: 2810 nM; Ki [16]: 1130 nM
< 30% | 48% | 47% | < 30% | O=C(O)[C@H](CCCn1c(-c2ccccc2)n[nH]c1=S)NCc1cccnc1 | – | – | – | – | – | – | < 30% | – | – | –
< 30% | 55% | < 30% | 43% | O=C(O)[C@H](CCCn1c(-c2ccccc2)n[nH]c1=S)NCc1cscn1 | – | – | – | – | – | – | 47% | – | – | –
– | – | – | – | O=C(C[C@H](Cc1ccc2ccccc2c1)n1cc(CNC(=O)c2ccc(F)cc2)nn1)NO | – | – | – | – | – | – | – | – | – | inhibition [23]: 65%
– | – | – | – | O=C(O)[C@H](CCCn1c(-c2ccccc2)n[nH]c1=S)N(Cc1cncs1)Cc1cncs1 | 1 µg/mL | 1 µg/mL | 100 nM | 128 µg/mL | 140 nM | 28000 nM | < 30% | 32 µg/mL | 300 nM | inhibition [24]: Active; inhibition [25]: Active; inhibition [26]: Active; inhibition [27]: Active
– | – | – | – | O=C(O)[C@@H](CCCn1c(-c2ccccc2)n[nH]c1=S)N(Cc1c[nH]cn1)Cc1c[nH]cn1 | 0.03 µg/mL | 0.03 µg/mL | 190 nM | 8 µg/mL | 110 nM | 14 nM | – | 0.06 µg/mL | 170 nM | Ki [11]: 7400 nM; inhibition [28]: Active

SMILES | inhibition [19] | inhibition [20] | inhibition [21] | inhibition [22] | MIC [1] | MIC [2] | Ki [3] | MIC [4] | Ki [5] | Ki [7] | inhibition [8] | MIC [9] | Ki [10] | further results
O=C(O)[C@H](CCCn1c(-c2ccccc2)n[nH]c1=S)N(Cc1ccccc1)Cc1ccccc1 | 32% | 38% | 63% | 64% | 4 µg/mL | 2 µg/mL | – | 128 µg/mL | – | – | < 30% | 64 µg/mL | – | –
